Data set [1] deals with Mus musculus. Nature of the data set: Induction of mydriasis in mouse assessed as […] at 100 mg/kg, ip by binocular microscopic analysis. Format: functional, organism-based. Also noted: dose 100 mg/kg. The method in brief:
(§1)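 Mouse pupil diameter was read through a binocular microscope fitted with an ocular micrometer (Pulewka method), after dosing within the mouse behaviour screen.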

Data set [2] deals with Rattus norvegicus. Description: Central dopaminergic activity in rat assessed as dopaminergic stimulant activity at 30 mg/kg, ip. The data set is classed as ADME, organism-based. Also noted: dose 30 mg/kg, route intraperitoneal. The conditions noted are these: in vivo. In short, it runs like this:
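Rats carrying 6-hydroxydopamine lesions of the nigrostriatal pathway (Ungerstedt), dosed 30 mg/kg ip. Rotation was scored: ipsilateral turning indicates release of endogenous dopamine, contralateral turning indicates direct dopamine-receptor stimulation.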

The test system of data set [3] is Mus musculus. Description: Toxicity in mouse at 100 mg/kg, ip. The conditions noted are these: in vivo. Format: organism-based. Also noted: dose 100 mg/kg, route intraperitoneal.
For data set [4], the system named is Mus musculus. Nature of the data set: Induction of mydriasis in mouse assessed as papillary diameter at 30 mg/kg, ip by binocular microscopic analysis. Format: functional, organism-based. Also noted: dose 30 mg/kg. In short, it runs like this:
as §1

In data set [5] the test system is Mus musculus. Description: Toxicity in mouse at 30 mg/kg, ip. Format: organism-based. Also noted: dose 30 mg/kg, route intraperitoneal. The conditions noted are these: in vivo.
Data set [6] deals with Mus musculus. Nature of the data set: Sympathomimetic activity in mouse assessed as signs of exophthalmia at 100 mg/kg, ip. Format: ADME, organism-based. Also noted: dose 100 mg/kg, route intraperitoneal. The conditions noted are these: in vivo. The method in brief: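 Irwin-type mouse behavioural screen with intraperitoneal doses of 10, 30, 100 and 300 mg/kg, compound given as the hydrochloride salt. Animals were scored by observation for overt signs, including exophthalmia as an indicator of sympathomimetic activity and mydriasis. Pupil diameter was measured under a binocular microscope with an ocular micrometer.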

Data set [7] deals with Felis catus. Nature of the data set: Sympathomimetic activity in iv dosed cat assessed as increase of heart rate and blood pressure. The data set is classed as ADME, organism-based. The conditions noted are these: in vivo. The method in brief: (§2)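 Pentobarbital-anaesthetised cat monitored for blood pressure and heart rate. Hydrochloride salt given as cumulative iv doses of 1, 3 and 10 mg/kg, each tested against a standard acetylcholine challenge of 1 μg/kg, noting any change in the normal heart-rate and pressure responses.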

Data set [8] has as its system Mus musculus. Nature of the data set: Sympathomimetic activity in mouse assessed as signs of exophthalmia and piloerection at 10 to 300 mg/kg, ip. Format: ADME, organism-based. Also noted: dose 10-300 mg/kg, route intraperitoneal. To be noted: in vivo.
Data set [9] relates to Felis catus. Nature of the data set: Anticholinergic activity in cat assessed as effect on acetylcholine-induced normal heart rate and blood pressure changes at 1 to 10 mg/kg, iv. Format: ADME, organism-based. To be noted: in vivo. Also noted: dose 1-10 mg/kg, route intravenous. In short, it runs like this: as §2
Data set [10] has as its system Mus musculus. Description: Induction of mydriasis in mouse assessed as papillary diameter at 25 mg/kg, sc by binocular microscopic analysis. Also noted: dose 25 mg/kg. The data set is classed as functional, organism-based. In short, it runs like this:
as §1

Calls of active or inactive are those of the source. The calls are words filed in the database; no cut-off is given here.

For the compound `CCCCCc1ccc(CCNC)cc1.O=C(O)/C=C\C(=O)O`, the result in data set [1] was inactive. For the same compound, the Activity entry was “Non-toxic” in data set [2] and “Toxic” in [3].
Consider `O=C(O)/C=C\C(=O)O.c1cc2ccc1CCCCCCNCC2`, for which, in data set [4], the result was inactive. Further, the Activity result is given as “Toxic” in [5] and “Non-toxic” in data set [2].
Regarding `CCCCc1ccc(CCCNC)cc1.Cl`, the Activity result in data set [6] is recorded as “Toxic”; in [2], “Non-toxic”. For the same compound, the result in data set [1] was Active.
Take `Cl.c1cc2ccc1CCCCCNCCC2`: the Activity result in data set [7], in [8], in data set [9] and in [2] was “Non-toxic” each time. For the same compound, the outcome in data set [4] and in [10] was Active.
